Screening results from PubChem BioAssay.
This is a sample that favours compounds with a hit; in the whole collection about 3.5% have one here.
RGS4 pot = potentiators or activators of RGS4 | HEK293 M3R/inducible RGS4, carbachol calcium flux Fluo4; hits give low values | B-score at 10 µM | 310,000 compounds, 0.92% hits | AID 463111;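 active means B-score of the integrated calcium signal more than 4 SD below the library mean, with starting fluorescence not abnormally high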;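 further: negative B-score means reduced calcium response which marks RGS4 activation or potentiation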
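Detection: kinetic calcium fluorescence imaging with Fluo4-AM dye, 2 µM / Material: HEK293 cells with stable M3R and inducible RGS4 / Schedule: recording 10 s baseline at 1 Hz, 100 s post-agonist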
RGS4 block = inhibitors of human RGS4. P49798. HEK293 M3R/RGS4 inducible, Fluo-4 calcium flux; hits give high values; triggered by carbachol at its EC20. B-score at 10 µM. 310,000 compounds, 0.45% hits. AID 463165;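 active means B-score, a plate-corrected calcium signal, over three deviations above library mean, with baseline fluorescence within five deviations of library mean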;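 further: RGS4 expression induced by doxycycline in cells with stable M3 receptor; B-score is computed from the integrated fluorescence ratio over baseline after carbachol; higher B-score means a larger calcium signal and so more RGS4 inhibition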
Target sequence (P49798 whole entry, looked up): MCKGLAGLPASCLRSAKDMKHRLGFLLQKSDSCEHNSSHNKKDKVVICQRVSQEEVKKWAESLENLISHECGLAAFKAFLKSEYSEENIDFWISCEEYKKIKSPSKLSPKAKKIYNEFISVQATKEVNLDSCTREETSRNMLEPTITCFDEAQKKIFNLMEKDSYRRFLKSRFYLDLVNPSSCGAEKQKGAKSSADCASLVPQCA
MrgX1 agonist = human MrgX1 receptor agonism, primary screen. Q96LB2. MrgX1-HEK293 cells, Fluo-4 calcium fluorescence, agonist mode; hits give high values. B-score at 10 µM. 310,000 compounds, 0.44% hits. AID 588627;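 active means calcium response B-score plate-corrected fluorescence ratio at least 3 library SD, with starting fluorescence B-score inside 5 SD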
Target sequence (Q96LB2 whole entry, looked up): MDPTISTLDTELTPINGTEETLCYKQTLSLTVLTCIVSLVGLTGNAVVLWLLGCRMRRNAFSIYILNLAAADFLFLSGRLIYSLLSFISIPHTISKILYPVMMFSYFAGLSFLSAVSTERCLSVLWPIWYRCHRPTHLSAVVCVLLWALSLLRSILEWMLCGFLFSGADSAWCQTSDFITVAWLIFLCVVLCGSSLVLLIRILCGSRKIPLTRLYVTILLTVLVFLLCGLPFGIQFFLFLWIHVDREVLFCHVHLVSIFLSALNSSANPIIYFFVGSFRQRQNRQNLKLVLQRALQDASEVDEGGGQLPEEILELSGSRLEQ
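Test system: Stable human MrgX1 HEK293 cell line | Schedule: Overnight plating before 1 h dye loading | Read-out basis: Baseline-normalised fluorescence change ratio, B-scored | Detection: Kinetic calcium dye fluorescence, Fluo-4 NW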
MrgX1 allo act = allosterically activates human MrgX1 receptor signaling; AID 588675; B-score at 10 µM; 310,000 compounds, 0.63% hits; MrgX1-HEK293, Fluo-4 calcium flux, FDSS; hits give high values;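 active means plate-corrected calcium response at least 3 library SD above typical, normal starting fluorescence, not activating the receptor alone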;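 further: compound read alongside a low EC10 to EC30 dose of BAM8-22 agonist; peak minus trough fluorescence over baseline measured at the second addition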
MrgX1 antag = antagonists of human MrgX1 receptor | Q96LB2 | MRGX1-HEK293 calcium flux, Fluo-4, BAM8-22 antagonism; hits give low values | B-score at 10 µM | 310,000 compounds, 1.3% hits | AID 588676;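 active means calcium-response B-score plate-corrected more than 3 library SD below zero, starting fluorescence within 5 deviations, no agonist response on first addition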;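 further: peak minus trough fluorescence over baseline after final BAM8-22 challenge near maximal dose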
MrgX1 ant reconf = human MrgX1 receptor antagonism, re-confirmation screen; 2,300 compounds, 19% hits; MrgX1-HEK293, BAM8-22 calcium flux, Fluo-4; hits give low values; AID 602420; shares compounds with MrgX1 antag; remaining BAM8-22 calcium response % of control (hits give low values), % at 10 µM;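 active means remaining agonist calcium response no higher than 100% minus 3 SD of agonist-only control wells, with starting fluorescence near control levels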;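 further: agonist BAM8-22 given at a near maximal EC90 to ECmax level; peak minus minimum fluorescence divided by baseline after agonist addition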
HEK293 Ca flux = counter-screen for MrgX1 antagonists: effect in parental HEK293 cells; shares compounds with MrgX1 antag; Fluo-4 calcium fluorescence, FDSS; fluorescence ratio F(max-min)/F0 at 10 µM; 4,000 compounds, 2% hits;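 active means duplicate-averaged calcium fluorescence ratio at least three times the standard deviation of buffer wells, a nonspecific response in parental cells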
HEK293 Ca counter = counter-screen for MrgX1 allosteric activators: effect in parental HEK293 cells | shares compounds with MrgX1 antag | parental HEK293 calcium flux, Fluo-4 fluorescence ratio; hits give high values | fluorescence ratio F(max-min)/F0 at 10 µM | 4,000 compounds, 0.4% hits | AID 624114;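 active means calcium fluorescence ratio, averaged over duplicates, at least 3 SD of the buffer-well ratio, meaning a nonspecific response in receptor-free cells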;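 further: untransfected parental HEK293 lacking MrgX1 used as counterscreen for MrgX1 allosteric activators; fluorescence change taken during the second addition on a kinetic imager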
HEK293 Ca cntr2 = MrgX1 activator counter-screen hit in parental HEK293 cells; Fluo-4 calcium fluorescence (FDSS); hits give high values; AID 624115; shares compounds with MrgX1 antag; fluorescence ratio F(max-min)/F0 at 10 µM; 4,000 compounds, 8.7% hits;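 active means calcium fluorescence ratio at least three times the spread of buffer wells, meaning a non-specific response in parental cells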
* = called active by the depositor; i = inactive; · = no result shown.

SMILES	RGS4 pot	RGS4 block	MrgX1 agonist	MrgX1 allo act	MrgX1 antag	MrgX1 ant reconf	HEK293 Ca flux	HEK293 Ca counter	HEK293 Ca cntr2
O=C(Nc1ccccc1)c1cccc(N2CCCC2=O)c1	i	i	i	i	-6.7*	i	i	i	i
O=C(COc1ccccc1)NC1CCN(Cc2ccccc2)CC1	i	i	i	i	i	·	·	·	·
CN1CCN(Cc2nc3ccccc3c(=O)n2CC#N)CC1	i	i	i	i	-5.6*	i	i	i	i
CC(=O)Cc1ccccc1OC(=O)c1ccco1	i	i	i	i	-6.2*	i	i	i	i
CCCCCCCCCCOC(=O)Cn1c(COc2ccccc2)[n+](C)c2ccccc21	-9.3*	i	i	i	-10*	i	i	i	i
CCn1cc(S(=O)(=O)N2CCN(c3ccc(Cl)cc3)CC2)cn1	i	i	i	i	i	·	·	·	·
NC(=Nc1ccccc1)NC(=O)c1nc(Cl)c(N)nc1N	i	i	i	i	i	·	·	·	·
Cc1cc(-c2ccccc2N)n[nH]1	i	i	i	i	-6.4*	i	i	i	i
Cc1cc(C)cc(-n2c(C)cc(/C=N/NC(=O)c3ccncc3)c2C)c1	i	i	i	i	i	·	·	·	·
Cc1cc(Nc2ccccc2)n(C(=O)c2ccccc2)n1	i	i	i	i	-6.8*	i	i	i	i
NC(=O)c1csc(-c2ccncc2)n1	i	i	i	i	-5.6*	i	i	i	i
COCCCn1c(O)c(/C=C2\N=C(C#N)C(=Nc3ccc(C)cc3)O2)sc1=S	i	i	i	i	-11*	i	i	i	i
COc1ccccc1/C=C/C(=O)OCCN1C(=O)c2ccccc2C1=O	i	i	i	i	i	·	·	·	·
CN(CC(=O)Nc1ccccc1Br)C(=O)c1cccnc1Nc1cccc(C(F)(F)F)c1	i	i	i	i	i	·	·	·	·
COc1cccc(/C=C2/C(=O)NN(c3ccc(Br)cc3)C2=O)c1O	i	i	i	i	i	·	·	·	·
COc1ccc(NC2c3ccccc3C(=O)N2Cc2ccco2)cc1OC (configuration not stated)	i	i	i	i	-5.4*	i	i	i	i
Cc1ccc(Cc2nc(-c3cccnc3)no2)cc1	i	i	i	i	-4.8*	i	i	i	i
CCOc1ccc(NC(=O)CS(=O)(=O)c2cn(C)c3ccccc23)cc1	i	i	i	i	-8*	i	i	i	i
CN(C)C1CCN(C(=O)c2cccc(OC3CCN(S(=O)(=O)N(C)C)CC3)c2)C1 (configuration not stated)	i	i	i	i	i	·	·	·	·
C=CCN1CC(C(=O)N2CCC(Cc3ccc(Cl)cc3)(C(=O)OCC)CC2)CC1=O (configuration not stated)	i	i	i	i	i	·	·	·	·
COc1ccc(NC(=O)CN(C)C(=O)CSc2ccc3c(c2)OCCO3)cc1	i	i	i	i	-5.2*	i	i	i	i
Cc1nnc(SCC(=O)NC(=O)NC(C)(C)C)s1	i	i	i	i	-5.6*	i	i	i	i
Cc1ccccc1OCC(=O)NCCNC(=O)c1ccccn1	i	i	i	i	i	·	·	·	·
CCc1ccc(C2CC(=O)N(c3ccc(F)cc3)C3=C2C(=O)OC3)cc1 (configuration not stated)	i	i	i	i	i	·	·	·	·
NNc1nc(Nc2ccccc2)nc(Nc2ccccc2)n1	i	i	i	i	i	·	·	·	·
SMILES	RGS4 pot	RGS4 block	MrgX1 agonist	MrgX1 allo act	MrgX1 antag	MrgX1 ant reconf	HEK293 Ca flux	HEK293 Ca counter	HEK293 Ca cntr2
Cc1c(CCC(=O)N2CCC(C(=O)O)CC2)c(=O)oc2cc3oc4c(c3cc12)CCCC4	i	i	i	i	i	·	·	·	·
CCc1ccccc1NC(=O)[C@@H]1CCC(=O)N1C1OC(=O)c2ccccc21 (some centres not stated)	i	i	i	i	-8.1*	85%*	i	i	i
N#Cc1ccc(OS(=O)(=O)c2ccc(-c3ccon3)s2)cc1	i	i	i	i	-4.7*	i	i	i	i
CCn1nc(C)c(Br)c1C(=O)Sc1ccccc1Cl	i	i	i	i	i	·	·	·	·
Cc1ccccc1Cc1c(C)nc2c(C(=O)NCc3ccc4c(c3)OCO4)cnn2c1C	i	i	i	i	-4.8*	i	i	i	i
CC(=O)Oc1c(I)cc(I)cc1C(=O)Nc1ccc(Cl)cc1	i	i	i	i	i	·	·	·	·
CC(=O)C(Cc1ccccc1)NC(=O)CN1CCN(Cc2ccccc2)CC1 (configuration not stated)	i	i	i	i	i	·	·	·	·
O=C(NCCc1ccccc1)C1CCN(C(=O)NCc2ccccc2)CC1	i	i	i	i	-11*	i	i	i	i
O=[N+]([O-])c1ccc(N2N=C(c3ccccc3)CC2c2ccccc2O)cc1 (configuration not stated)	-9.3*	i	i	i	-16*	i	0.56*	i	i
COc1cccc(C(=O)c2c[nH]c(C(=O)NCc3cccs3)c2)c1	i	i	i	i	-7.8*	i	i	i	i
CCn1ccnc1CN1CCN(CCC(C)C)C(CCO)C1 (configuration not stated)	i	i	i	i	-6.2*	i	i	i	i
CCOc1ccc(-c2cc(C(=O)N3CCN(c4ccccn4)CC3)c3ccccc3n2)cc1	i	i	i	i	i	·	·	·	·
